Laboratory results reported in ChEMBL document CHEMBL1817571, “Design and synthesis of new prostaglandin D₂ receptor antagonists” (Bioorg Med Chem, 2011).

Key:
[1] = Half life in rat at 10 mg/kg, po; assay type: ADME, organism-based; set-up: dose 10 mg/kg, route oral; conditions: in vivo
Procedure, shortened: (§1)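 Fasted male rats (n = 3) received 1 mg/kg iv or 10 mg/kg po. Jugular vein blood was drawn with a heparinized syringe at pre-dose and 2 (iv only), 5, 15 and 30 min, and 1, 2, 4, 6 and 8 h. Plasma was obtained by centrifugation at 4 °C and stored at −80 °C. AUC, Cmax, T1/2, Vss and CL came from the plasma concentration–time course. BA was derived from dose-normalized AUCpo/AUCiv.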

[2] = Half life in rat at 1 mg/kg, iv; assay type: ADME, organism-based; set-up: dose 1 mg/kg, route intravenous; conditions: in vivo; procedure, shortened: as §1
[3] = target: Prostaglandin E2 receptor EP4 subtype (Mus musculus, UniProt P32240); assay: Displacement of [3H]PGE2 from mouse prostaglandin EP4 receptor expressed in CHO cells after 60 mins by liquid scintillation counting; assay type: cell-based
Procedure, shortened: (§2)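 Membranes came from CHO cells stably expressing mEP1, EP2, EP3 or EP4. They were incubated with 2.5 nM [3H]PGE2 and graded test concentrations in 10 mM KH2PO4–KOH (1 mM EDTA, 10 mM MgCl2, 100 mM NaCl, pH 6.0) at room temperature, 20 min for EP1 and 60 min for EP2–4. Reactions were filtered on GF/B, washed with ice-cold buffer, and counted by scintillation. IC50 came by regression, with Ki via Cheng–Prusoff.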

[4] = target: T1, Prostaglandin D2 receptor (Mus musculus, UniProt P70263); assay: Antagonist activity at mouse prostanoid DP receptor expressed in CHO cells assessed as inhibition of PGD2-induced intracellular cAMP production; assay type: functional, cell-based
T1 sequence (P70263 whole entry): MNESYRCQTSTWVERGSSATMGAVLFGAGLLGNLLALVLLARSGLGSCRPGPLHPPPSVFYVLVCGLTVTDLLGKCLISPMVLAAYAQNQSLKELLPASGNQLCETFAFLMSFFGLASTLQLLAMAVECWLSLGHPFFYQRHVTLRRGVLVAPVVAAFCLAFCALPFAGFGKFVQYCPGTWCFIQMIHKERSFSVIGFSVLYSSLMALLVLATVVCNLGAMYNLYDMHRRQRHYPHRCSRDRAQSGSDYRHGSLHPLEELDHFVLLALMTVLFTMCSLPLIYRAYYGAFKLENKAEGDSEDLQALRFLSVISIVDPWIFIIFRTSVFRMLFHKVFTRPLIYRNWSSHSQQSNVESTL
Procedure, shortened: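 CHO-mDP cells were seeded at 1×10^5 cells/well and grown 2 days. They were preincubated about 10 min at 37 °C in MEM with 2 µM diclofenac, then about 10 min in MEM with 0.1% BSA, 1 mM IBMX and 2 µM diclofenac. Test compounds at various concentrations plus 10 nM PGD2 were then added for 10 min at 37 °C. Reactions were stopped with 10% TCA, extracted with tri-n-octylamine/chloroform, and cAMP was measured by EIA.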

[5] = target: Prostaglandin E2 receptor EP2 subtype (Mus musculus, UniProt Q62053); assay: Displacement of [3H]PGE2 from mouse prostaglandin EP2 receptor expressed in CHO cells after 60 mins by liquid scintillation counting; assay type: cell-based; procedure, shortened: as §2
[6] = Volume of distribution at steady state in rat at 1 mg/kg, iv; assay type: ADME, organism-based; set-up: dose 1 mg/kg, route intravenous; conditions: in vivo, read-out: Vdss; procedure, shortened: as §1
[7] = target: T1, Prostaglandin D2 receptor; assay: Displacement of [3H]PGD2 from mouse prostanoid DP receptor expressed in CHO cells after 20 mins by liquid scintillation counting
[8] = Oral bioavailability in rat at 10 mg/kg; assay type: ADME, organism-based; conditions: in vivo; procedure, shortened: as §1
[9] = Total clearance in rat at 1 mg/kg, iv; assay type: ADME, organism-based; set-up: dose 1 mg/kg, route intravenous; conditions: in vivo; procedure, shortened: as §1
Thromboxane A2 receptor = target: T2, Thromboxane A2 receptor (Homo sapiens, UniProt P21731); assay: Displacement of [3H]-SQ29548 from human prostanoid TP receptor expressed in CHO cells after 30 mins by liquid scintillation counting
T2 sequence (P21731 whole entry): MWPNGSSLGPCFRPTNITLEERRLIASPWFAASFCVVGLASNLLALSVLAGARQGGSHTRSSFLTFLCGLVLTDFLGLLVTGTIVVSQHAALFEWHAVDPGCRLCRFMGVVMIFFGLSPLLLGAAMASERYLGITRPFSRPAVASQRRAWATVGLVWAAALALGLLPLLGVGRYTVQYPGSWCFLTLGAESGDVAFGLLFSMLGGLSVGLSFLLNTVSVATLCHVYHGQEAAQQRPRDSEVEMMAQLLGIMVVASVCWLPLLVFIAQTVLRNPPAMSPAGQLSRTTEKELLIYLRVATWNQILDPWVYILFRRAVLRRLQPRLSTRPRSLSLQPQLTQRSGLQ

[10] = AUClast in rat at 10 mg/kg, po; assay type: ADME, organism-based; set-up: dose 10 mg/kg, route oral, time 0 - last; conditions: plasma; procedure, shortened: as §1
Prostacyclin receptor = Prostacyclin receptor (Homo sapiens, UniProt P43119); assay: Displacement of [3H]Iloprost from human prostanoid IP receptor expressed in CHO cells after 30 mins by liquid scintillation counting
[11] = target: T3, Prostaglandin E2 receptor EP3 subtype (Mus musculus, UniProt P30557); assay: Displacement of [3H]PGE2 from mouse prostaglandin EP3alpha receptor expressed in CHO cells after 60 mins by liquid scintillation counting; assay type: cell-based; procedure, shortened: as §2
T3 sequence (P30557 whole entry): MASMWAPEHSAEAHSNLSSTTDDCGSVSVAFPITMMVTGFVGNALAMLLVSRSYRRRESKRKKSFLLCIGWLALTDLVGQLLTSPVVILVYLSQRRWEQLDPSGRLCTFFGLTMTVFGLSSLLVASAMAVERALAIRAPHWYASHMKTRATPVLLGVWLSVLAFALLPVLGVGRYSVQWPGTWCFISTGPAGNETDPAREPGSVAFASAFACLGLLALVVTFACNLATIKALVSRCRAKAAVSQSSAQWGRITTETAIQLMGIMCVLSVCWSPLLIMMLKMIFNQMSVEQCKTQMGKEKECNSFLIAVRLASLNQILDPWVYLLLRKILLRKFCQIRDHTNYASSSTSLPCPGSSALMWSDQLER

[12] = target: T4, Prostaglandin E2 receptor EP1 subtype (Mus musculus, UniProt P35375); assay: Displacement of [3H]PGE2 from mouse prostaglandin EP1 receptor expressed in CHO cells after 20 mins by liquid scintillation counting
T4 sequence (P35375 whole entry): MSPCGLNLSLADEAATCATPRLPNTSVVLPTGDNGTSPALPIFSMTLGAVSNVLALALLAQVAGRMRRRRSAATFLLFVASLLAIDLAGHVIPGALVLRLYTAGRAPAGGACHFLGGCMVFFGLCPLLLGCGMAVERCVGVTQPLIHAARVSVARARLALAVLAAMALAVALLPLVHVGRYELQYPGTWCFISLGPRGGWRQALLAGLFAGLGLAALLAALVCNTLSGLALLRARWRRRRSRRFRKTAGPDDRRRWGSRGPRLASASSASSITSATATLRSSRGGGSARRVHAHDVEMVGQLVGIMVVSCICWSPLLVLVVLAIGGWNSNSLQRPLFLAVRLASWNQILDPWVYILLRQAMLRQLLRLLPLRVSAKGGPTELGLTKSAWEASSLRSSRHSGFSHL

[13] = target: Prostaglandin F2-alpha receptor (Mus musculus, UniProt P43117); assay: Displacement of [3H]PGF2alpha from mouse prostanoid FP receptor expressed in CHO cells after 60 mins by liquid scintillation counting; assay type: cell-based
Procedure, shortened: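 CHO-mFP membranes were incubated with 2.5 nM [3H]PGF2α and varied test concentrations in 10 mM KH2PO4–KOH, 1 mM EDTA, 10 mM MgCl2, 100 mM NaCl, pH 6.0, for 60 min at room temperature. Samples were then filtered on GF/B, washed with ice-cold phosphate/NaCl buffer, and counted by scintillation. IC50 came from the regression curve, and Ki = IC50/(1+[L]/Kd).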

[14] = AUClast in rat at 1 mg/kg, iv; assay type: ADME, organism-based; set-up: time 0 - last, dose 1 mg/kg, route intravenous; conditions: plasma; procedure, shortened: as §1
[15] = Cmax in rat at 10 mg/kg, po; assay type: ADME, organism-based; set-up: dose 10 mg/kg, route oral; conditions: in vivo; procedure, shortened: as §1

Prostacyclin receptor, sequence (P43119 whole entry): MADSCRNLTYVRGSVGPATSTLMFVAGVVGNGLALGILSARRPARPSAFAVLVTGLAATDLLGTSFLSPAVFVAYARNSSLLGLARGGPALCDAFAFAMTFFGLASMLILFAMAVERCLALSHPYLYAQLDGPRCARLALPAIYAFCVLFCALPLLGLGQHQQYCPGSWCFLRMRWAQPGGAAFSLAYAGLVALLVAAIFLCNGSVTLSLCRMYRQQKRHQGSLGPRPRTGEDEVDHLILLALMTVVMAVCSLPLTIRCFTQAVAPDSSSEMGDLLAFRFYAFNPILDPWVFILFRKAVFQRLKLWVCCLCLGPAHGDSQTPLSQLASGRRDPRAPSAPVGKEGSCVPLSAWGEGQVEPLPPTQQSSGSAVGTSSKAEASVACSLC
Prostaglandin E2 receptor EP4 subtype, sequence (P32240 whole entry): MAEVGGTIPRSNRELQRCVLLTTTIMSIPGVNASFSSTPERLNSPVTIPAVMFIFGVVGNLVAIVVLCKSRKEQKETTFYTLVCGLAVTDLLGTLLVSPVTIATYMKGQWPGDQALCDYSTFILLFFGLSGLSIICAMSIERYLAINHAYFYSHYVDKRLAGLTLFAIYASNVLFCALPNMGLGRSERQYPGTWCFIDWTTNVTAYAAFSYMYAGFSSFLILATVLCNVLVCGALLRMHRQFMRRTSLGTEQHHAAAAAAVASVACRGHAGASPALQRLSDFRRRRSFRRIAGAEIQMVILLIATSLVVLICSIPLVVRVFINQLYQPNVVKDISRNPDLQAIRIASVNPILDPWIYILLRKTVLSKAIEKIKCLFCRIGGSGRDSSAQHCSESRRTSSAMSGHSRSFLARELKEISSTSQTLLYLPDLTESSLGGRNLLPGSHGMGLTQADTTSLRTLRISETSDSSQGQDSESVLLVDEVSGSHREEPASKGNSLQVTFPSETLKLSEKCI
Prostaglandin F2-alpha receptor, sequence (P43117 whole entry): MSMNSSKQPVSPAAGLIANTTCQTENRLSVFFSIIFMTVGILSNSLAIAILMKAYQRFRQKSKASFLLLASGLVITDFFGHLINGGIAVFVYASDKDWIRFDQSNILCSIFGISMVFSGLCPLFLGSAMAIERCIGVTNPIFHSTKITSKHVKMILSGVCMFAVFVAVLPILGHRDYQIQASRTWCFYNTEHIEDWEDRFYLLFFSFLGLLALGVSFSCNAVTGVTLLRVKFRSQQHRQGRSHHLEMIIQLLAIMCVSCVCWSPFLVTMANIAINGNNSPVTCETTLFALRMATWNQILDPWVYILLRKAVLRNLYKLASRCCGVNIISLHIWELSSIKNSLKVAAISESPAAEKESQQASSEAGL
Prostaglandin E2 receptor EP2 subtype, sequence (Q62053 whole entry): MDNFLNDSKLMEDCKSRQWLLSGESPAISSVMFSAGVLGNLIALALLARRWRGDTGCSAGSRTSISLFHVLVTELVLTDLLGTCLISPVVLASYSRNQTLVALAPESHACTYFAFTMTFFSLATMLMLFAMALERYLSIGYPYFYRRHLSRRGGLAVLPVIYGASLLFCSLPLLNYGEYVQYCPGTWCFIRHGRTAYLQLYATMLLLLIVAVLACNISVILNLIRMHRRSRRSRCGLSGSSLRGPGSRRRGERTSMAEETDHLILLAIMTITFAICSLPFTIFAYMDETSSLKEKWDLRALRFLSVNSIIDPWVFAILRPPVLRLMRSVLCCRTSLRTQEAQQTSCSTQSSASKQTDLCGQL

For Cc1ccc(CC(=O)O)cc1NC(=O)c1ccc(OC[C@@H]2CN(C)c3ccccc3O2)cc1C, the half-life [1] was 5.2 h, the half-life [2] was 3.1 h and the Ki [3] was greater than 10 µM. For the same compound, the IC50 [4] was 0.0046 µM, the Ki [5] was 0.17 µM and the Vd [6] was 0.61 L/kg. It also gave a Ki [7] of 0.031 µM, a bioavailability [8] of 62% and a clearance [9] of 3.3 mL/min/kg. It also gave a Ki (Thromboxane A2 receptor) greater than 10 µM, an AUC(0-t) [10] of 28800 ng·h/mL and a Ki (Prostacyclin receptor) of 2.6 µM. It also gave a Ki [11] greater than 10 µM, a Ki [12] greater than 10 µM and a Ki [13] greater than 10 µM. It also gave an AUC(0-t) [14] of 4600 ng·h/mL and a Cmax [15] of 8700 ng/mL.
